From ChEMBL document CHEMBL3352570, “ST7612AA1, a thioacetate-ω(γ-lactam carboxamide) derivative selected from a novel generation of oral HDAC inhibitors” (J Med Chem, 2014)

Tests used:
Histone deacetylase 8 = target: T1, Histone deacetylase 8 (Homo sapiens, UniProt Q9BY41); assay: Inhibition of HDAC8 (unknown origin) using fluorogenic tetrapeptide RHK(Ac)K(Ac) substrate by fluorescence assay
T1 sequence (Q9BY41 whole entry): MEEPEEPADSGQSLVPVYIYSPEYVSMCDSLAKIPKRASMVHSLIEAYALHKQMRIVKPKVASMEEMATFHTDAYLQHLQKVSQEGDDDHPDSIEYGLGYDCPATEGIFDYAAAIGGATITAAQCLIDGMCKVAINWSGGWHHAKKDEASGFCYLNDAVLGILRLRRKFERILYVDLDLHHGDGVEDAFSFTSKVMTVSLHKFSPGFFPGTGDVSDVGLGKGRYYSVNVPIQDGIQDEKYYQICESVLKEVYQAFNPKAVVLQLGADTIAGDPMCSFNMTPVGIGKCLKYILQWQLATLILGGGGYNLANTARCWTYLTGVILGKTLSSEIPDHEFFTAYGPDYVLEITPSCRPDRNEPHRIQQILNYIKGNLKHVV

[1] = Efflux ratio of permeability from apical to basolateral side to basolateral to apical side of human Caco2 cells; type: ADME, cell-based; details: caco-2
Summary of the method: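 Caco-2 monolayers; the efflux ratio is flux in the apical-to-basolateral direction over flux in the basolateral-to-apical direction. Means of at least three experiments.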

Mus musculus = assay: Toxicity in human HCT116 cells xenografted athymic nude mouse assessed as body weight loss at 100 mg/kg, po qd for 5 days a week for 3 weeks; type: organism-based, HCT-116; design: dose 100 mg/kg, route oral; details: in vivo
Summary of the method: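 Nude mice (female, athymic, 5–6 weeks) carried sc right-flank xenografts of 5 × 10⁶ cells per 100 μL. Oral treatment once daily started 3 days after inoculation.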

[2] = target: T2, Cholecystokinin receptor type A (Homo sapiens) (UniProt P32238); assay: Inhibition of human CCK1 at 10 uM by radioligand displacement assay
T2 sequence (whole entry): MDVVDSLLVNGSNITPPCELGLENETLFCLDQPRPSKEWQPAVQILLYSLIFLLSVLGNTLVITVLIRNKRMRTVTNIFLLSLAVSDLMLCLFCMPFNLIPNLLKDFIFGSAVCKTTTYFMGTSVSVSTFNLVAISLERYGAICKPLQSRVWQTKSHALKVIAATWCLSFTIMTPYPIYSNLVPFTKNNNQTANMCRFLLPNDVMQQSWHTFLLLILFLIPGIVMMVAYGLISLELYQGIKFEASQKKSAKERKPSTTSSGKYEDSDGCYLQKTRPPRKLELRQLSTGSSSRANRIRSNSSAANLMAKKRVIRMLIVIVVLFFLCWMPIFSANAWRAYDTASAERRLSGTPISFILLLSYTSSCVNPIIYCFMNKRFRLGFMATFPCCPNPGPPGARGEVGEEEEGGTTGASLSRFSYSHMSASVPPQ
Summary of the method: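 Tested at 10⁻⁵ M within a 40-target panel of receptors, ion channels and enzymes. Read-out was percent displacement of a radiolabeled reference ligand.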

[3] = Half life in human hepatocytes at 5 uM by LCMS/MS analysis; type: ADME, cell-based, Hepatocyte
Summary of the method: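 Incubation in human hepatocytes. […] Values are means of at least three experiments.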

Histone deacetylase 11 = target: T3, Histone deacetylase 11 (Homo sapiens, UniProt Q96DB2); assay: Inhibition of HDAC11 (unknown origin) using fluorogenic tetrapeptide RHKK(Ac) substrate by fluorescence assay
T3 sequence (Q96DB2 whole entry): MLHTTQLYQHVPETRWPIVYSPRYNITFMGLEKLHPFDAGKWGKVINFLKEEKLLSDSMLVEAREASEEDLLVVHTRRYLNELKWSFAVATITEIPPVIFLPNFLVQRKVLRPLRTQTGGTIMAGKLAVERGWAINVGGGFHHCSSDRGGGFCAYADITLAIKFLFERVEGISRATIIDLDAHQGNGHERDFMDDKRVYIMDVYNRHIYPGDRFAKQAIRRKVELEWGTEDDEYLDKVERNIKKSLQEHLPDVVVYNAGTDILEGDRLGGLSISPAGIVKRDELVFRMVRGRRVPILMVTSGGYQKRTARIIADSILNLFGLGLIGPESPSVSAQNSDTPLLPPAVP

[4] = Antitumor activity against human HCT116 cells xenografted in athymic nude mouse assessed as tumor volume inhibition at 100 mg/kg, po qd for 5 days a week for 3 weeks; type: functional; details: HCT-116
Summary of the method: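 Female athymic nude mice, 5–6 weeks old, were inoculated sc in the right flank with 5 × 10⁶ exponentially growing tumor cells per 100 μL. Oral dosing once daily began 3 days after tumor injection, in Solutol HS15 diluted 1/20 in water. Tumor volume inhibition was calculated as TVI% = 100 − [(mean TV treated/mean TV control) × 100].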

Histone deacetylase 3 = Histone deacetylase 3 (Homo sapiens, UniProt O15379); assay: Inhibition of HDAC3 (unknown origin) using fluorogenic tetrapeptide RHKK(Ac) substrate by fluorescence assay
Chain of Histone deacetylase 3 (O15379 whole entry): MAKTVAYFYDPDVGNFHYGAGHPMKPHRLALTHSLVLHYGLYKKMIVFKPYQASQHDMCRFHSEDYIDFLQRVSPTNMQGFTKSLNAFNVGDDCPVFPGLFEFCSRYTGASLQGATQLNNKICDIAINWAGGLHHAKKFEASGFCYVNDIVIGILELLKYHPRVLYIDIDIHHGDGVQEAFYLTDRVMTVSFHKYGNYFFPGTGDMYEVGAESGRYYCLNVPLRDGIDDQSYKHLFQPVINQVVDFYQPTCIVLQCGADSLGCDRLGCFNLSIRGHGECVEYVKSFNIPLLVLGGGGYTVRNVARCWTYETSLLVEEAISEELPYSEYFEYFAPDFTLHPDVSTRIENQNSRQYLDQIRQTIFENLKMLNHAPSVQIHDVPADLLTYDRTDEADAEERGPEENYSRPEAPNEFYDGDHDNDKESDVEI

- IC50 (Histone deacetylase 8): 281 nM
- Ratio [1]: 5.2
- inhibition [2]: 45%
- half-life at 5 µM [3]: 45 min
- IC50 (Histone deacetylase 11): 14 nM
- IC50 (Histone deacetylase 3): 5 nM
SMILES: O=C1CC[C@@H](C(=O)N[C@H](CCCCCS)C(=O)Nc2ccccc2)N1
- Activity (Mus musculus): 3%
- inhibition in vivo at 100 mg/kg [4]: 27%
